Results as given in ChEMBL document CHEMBL1157586 (Bioorg Med Chem, 2010).
Activity calls are given as the source filed them. No cut-off for these calls is given here.

What was measured:
[1] = Inhibition of NIM by scintillation proximity assay
[2] = Inhibition of PDGFR by scintillation proximity assay
[3] = Inhibition of STK2 by scintillation proximity assay
[4] = Inhibition of SULU1 by scintillation proximity assay
HCT-116 [5] = assay: Antiproliferative activity against human HCT116 cells after 72 hrs by SRB assay; type: functional, cell-based; conditions: HCT-116, 72 h
COLO 205 = assay: Antiproliferative activity against human COLO205 cells after 72 hrs by SRB assay; type: functional, cell-based; conditions: COLO 205, 72 h
[6] = Antiproliferative activity against human C-433 cells after 72 hrs by SRB assay; type: functional, cell-based; conditions: C-433, 72 h
DU-145 = assay: Antiproliferative activity against human DU145 cells after 72 hrs by SRB assay; type: functional, cell-based; conditions: DU-145, 72 h
A-375 = assay: Antiproliferative activity against human A375 cells after 72 hrs by SRB assay; type: functional, cell-based; conditions: A-375, 72 h
PC-3 = assay: Antiproliferative activity against human PC3 cells after 72 hrs by SRB assay; type: functional, cell-based; conditions: PC-3, 72 h
MCF7 = assay: Antiproliferative activity against human MCF7 cells after 72 hrs by SRB assay; type: functional, cell-based; conditions: MCF7, 72 h
BXPC-3 [7] = assay: Antiproliferative activity against human BxPC3 cells after 72 hrs by SRB assay; type: functional, cell-based; conditions: BXPC-3, 72 h
A2780 [8] = assay: Cell cycle arrest in human A2780 cells assessed as accumulation at G0/G1 phase at 3 uM after 24 hrs by FACS analysis; type: functional
In short: (§1)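 A2780 cells (ECACC) seeded at 25000 cells/cm² in RPMI 1640, pH 7.4, with 10% FBS, 2 mM L-glutamine and penicillin–streptomycin, at 37 °C in 5% CO₂. After 24 h, treated for 24 h at 1 and 3 µM. Floating and trypsinised adherent cells pooled, PBS-washed, and DNA content analysed by flow cytometry.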

A2780 [9] = assay: Cell cycle arrest in human A2780 cells assessed as accumulation at S phase at 3 uM after 24 hrs by FACS analysis; type: functional; in short: as §1
A2780 [10] = assay: Cell cycle arrest in human A2780 cells assessed as accumulation at G2/M phase at 3 uM after 24 hrs by FACS analysis; type: functional; in short: as §1
A2780 [11] = assay: Cell cycle arrest in human A2780 cells assessed as accumulation at sub-G1 phase at 3 uM after 24 hrs by FACS analysis; type: functional; in short: as §1
A2780 [12] = assay: Cell cycle arrest in human A2780 cells assessed as accumulation at G0/G1 phase at 1 uM after 24 hrs by FACS analysis; type: functional; in short: as §1
A2780 [13] = assay: Cell cycle arrest in human A2780 cells assessed as accumulation at S phase at 1 uM after 24 hrs by FACS analysis; type: functional; in short: as §1
A2780 [14] = assay: Cell cycle arrest in human A2780 cells assessed as accumulation at G2/M phase at 1 uM after 24 hrs by FACS analysis; type: functional; in short: as §1
A2780 [15] = assay: Inhibition of cellular DNA synthesis in human A2780 cells assessed as BrdU incorporation into nuclear DNA at 3 uM after 24 hrs by Hoechst 33342 staining-based microscopic analysis; type: functional; parameters: scale not given: the % may be the effect or the level left
In short: (§2)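 A2780 human ovarian adenocarcinoma cells were seeded at 25000 cells/cm² in RPMI 1640 pH 7.4 with 10% FBS, 2 mM L-glutamine and penicillin–streptomycin. They were kept at 37 °C in 5% CO₂. After 24 h they were exposed to compound for 24 h. Floating and adherent cells were harvested with trypsin/EDTA, washed in PBS, and split for flow cytometry, immunoblot and BrdU incorporation.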

A2780 [16] = assay: Inhibition of cellular DNA synthesis in human A2780 cells assessed as BrdU incorporation into nuclear DNA at 1 uM after 24 hrs by Hoechst 33342 staining-based microscopic analysis; type: functional; parameters: scale not given: the % may be the effect or the level left; in short: as §2
[17] = biological target: T1, Cyclin-dependent kinase (Homo sapiens) (UniProt P06493+P11802+P24941+Q00535+Q00534+P50613+Q00526+Q00536+Q07002+P49336+Q00537+P21127+Q96Q40+Q9BWU1+O94921+P50750+Q15131+Q14004+Q8IZL9+Q9NYV4); assay: Inhibition of CDK in human A2780 cells assessed as reduction of hyperphosphorylated form of retinoblastoma protein at 1 uM by immunohistochemistry; type: cell-based
[18] = biological target: T1, Cyclin-dependent kinase (Homo sapiens); assay: Inhibition of CDK in human A2780 cells assessed as reduction of hyperphosphorylated form of retinoblastoma protein at 3 uM by immunohistochemistry; type: cell-based
[19] = biological target: T1, Cyclin-dependent kinase (Homo sapiens); assay: Inhibition of CDK in human A2780 cells assessed as accumulation of hypophosphorylated form of retinoblastoma protein at 1 uM by immunohistochemistry; type: cell-based
[20] = biological target: T1, Cyclin-dependent kinase (Homo sapiens); assay: Inhibition of CDK in human A2780 cells assessed as accumulation of hypophosphorylated form of retinoblastoma protein at 3 uM by immunohistochemistry; type: cell-based
A2780 [21] = assay: Antitumor activity against human A2780 cells xenografted in iv dosed BALB/c nu/nu mouse assessed as inhibition of tumor growth administered QD for 10 consecutive days measured every 3 days post last dose; type: functional, organism-based
In short: (§3)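 Human tumor xenografts (A2780 ovarian, HCT-116 colon, BX-PC3 pancreatic) in mice. Compound dissolved in 5% dextrose and given iv once daily for 10 consecutive days; A2780 curves show dosing from day 8. Doses were 10, 20 and 30 mg/kg for A2780, and 10 and 20 mg/kg for HCT-116 and BX-PC3. Controls received vehicle. Tumor growth inhibition taken at end of treatment; body weight tracked.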

A2780 [22] = assay: Antitumor activity against human A2780 cells xenografted in BALB/c nu/nu mouse assessed as inhibition of tumor growth at 30 mg/kg, iv QD for 10 consecutive days measured every 3 days post last dose; type: functional; in short: as §3
HCT-116 [23] = assay: Antitumor activity against human HCT116 cells xenografted in BALB/c nu/nu mouse assessed as inhibition of tumor growth at 20 mg/kg, iv QD for 10 consecutive days measured every 3 days post last dose; type: functional; conditions: HCT-116, read-out: INH; in short: as §3
HCT-116 [24] = assay: Antitumor activity against human HCT116 cells xenografted in iv dosed BALB/c nu/nu mouse assessed as inhibition of tumor growth administered QD for 10 consecutive days measured every 3 days post last dose; type: functional, organism-based; in short: as §3
BXPC-3 [25] = assay: Antitumor activity against human BxPC3 cells xenografted in BALB/c nu/nu mouse assessed as inhibition of tumor growth at 20 mg/kg, iv QD for 10 consecutive days measured every 3 days post last dose; type: functional; in short: as §3
Mus musculus = assay: Inhibition of CDK in human A2780 cells xenografted in iv dosed BALB/c nu/nu mouse assessed as reduction of hyperphosphorylated form of retinoblastoma protein at 30 mg/kg, iv for 5 days by immunohistochemistry; type: functional, organism-based; parameters: dose 30 mg/kg
In short: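 Mice bearing A2780 xenografts given 30 mg/kg iv for 5 days; vehicle controls. Tumors analysed by immunohistochemistry for BrdU and phospho-pRb positive cells. For BrdU, sections were denatured and pretreated with 4 N HCl and proteinase K, then stained with the Dako ARK kit and counterstained with hematoxylin. Automated quantitative image analysis done by two observers.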

[26] = Inhibition of CK2 by scintillation proximity assay
A2780 [27] = assay: Antiproliferative activity against human A2780 cells after 72 hrs by CellTiter-Glo luminescence assay; conditions: A2780, 72 h
A2780 [28] = assay: Antitumor activity against human A2780 cells xenografted in iv dosed BALB/c nu/nu mouse assessed as reduction of BrdU incorporation into cellular DNA at 30 mg/kg, iv for 5 days by immunohistochemistry

## CC(C)CC(=O)Nc1n[nH]c2c1CN(C(=O)C1CCN(C)CC1)C2(C)C [PHA-793887]
[1]
  IC50: > 10000 nM
[2]
  IC50: > 10000 nM
[3]
  IC50: > 10000 nM
[4]
  IC50: > 10000 nM
HCT-116 [5]
  IC50: 163 nM
COLO 205
  IC50: 188 nM
[6]
  IC50: 285 nM
DU-145
  IC50: 303 nM
A-375
  IC50: 396 nM
PC-3
  IC50: 601 nM
MCF7
  IC50: 1280 nM
BXPC-3 [7]
  IC50: 3440 nM
A2780 [8]
  Activity: -11%
A2780 [9]
  Activity: -48%
A2780 [10]
  Activity: 263%
A2780 [11]
  Activity: 26.2%
A2780 [12]
  Activity: 25%
A2780 [13]
  Activity: -76%
A2780 [14]
  Activity: 62%
A2780 [15]
  Activity: -100%
A2780 [16]
  Activity: -85%
[17]
  Activity: Active
[18]
  Activity: Active
[19]
  Activity: Active
[20]
  Activity: Active
A2780 [21]
  Activity: Dose-dependent effect
A2780 [22]
  inhibition in vivo at 30 mg/kg: 76%
HCT-116 [23]
  inhibition in vivo at 20 mg/kg: 81%
HCT-116 [24]
  Activity: Dose-dependent effect
BXPC-3 [25]
  inhibition in vivo at 20 mg/kg: 84%
Mus musculus
  Activity: Active
[26]
  IC50: > 10000 nM
A2780 [27]
  IC50: 90 nM
A2780 [28]
  Activity: Active
